PABP FP inh – blocks human PABP binding to poly(A) RNA; P11940; inhibition, % at 35 µM; fluorescence polarization; 290,000 compounds, 1% hits; AID 2014;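 further: calls also rest on retests at 20 µM and on dose response follow-up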
PABP1 MLLE inh – inhibitors of microRNA-mediated deadenylation, human PABP1 MLLE binding; inhibition, % at 20 µM; AID 588489; 360,000 compounds, 0.36% hits; GST-MLLE / FITC-PAM2 fluorescence polarization; P11940; in the data active means inhibition above about 35%, passing the limit was not always enough;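 further: plate controls were DMSO wells with GST-MLLE for no effect and wells lacking GST-MLLE protein for full effect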
core dimer inh – blocks dimerization of HCV core protein; TR-FRET GST/Flag-core106 dimerization, 1536-well; inhibition, % at 5 µM; 300,000 compounds, 0.33% hits;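 active means inhibition above the mean of all tested compounds plus 3 SD, set per screening campaign, cut at about 45% in these data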
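Test system: GST/Flag-tagged HCV core106 proteins; Medium: KF-containing HEPES buffer, pH 7.45, DTT, CHAPS, BSA; Times: compound-protein-antibody incubation 4 h at 22.5 °C; Detection: TR-FRET 671 and 617 nm emission; Benchmarks: wells lacking GST-core106 and wells with excess unlabelled core106.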
FID counter – counter-screen for HCV NS3 helicase inhibitors: DNA intercalator displacement; DNA fluorescent intercalator displacement, fluorescence; inhibition, % at 7.9 µM; 290,000 compounds, 0.17% hits; in the data active means inhibition above about 37%;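 further: 0% = vehicle and 100% = reference compound; higher means more ethidium bromide displaced from hairpin DNA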
eIF4H inh – inhibitors of RNA binding by human eIF4H; Q15056; eIF4H fluorescence polarization binding assay; inhibition, % at 35 µM; 290,000 compounds, 0.94% hits;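 further: calls also rest on retests at 20 µM and on dose response follow-up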
HCV NS3 hel inh – blocks Hepatitis C virus NS3 helicase unwinding; NS3 helicase DNA unwinding, Cy5 molecular beacon fluorescence; inhibition, % at 10.9 µM; 290,000 compounds, 0.56% hits; AID 1800;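 active means inhibition above the mean of all tested compounds plus 3 SD, set per campaign, cut at about 35% in these data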;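 further: 0% = DMSO wells and 100% = thioflavine S control wells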
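System: HCV NS3 helicase fragment; control set: DMSO and thioflavine S; technique: Cy5 fluorescence at 0 and 60 min, beacon hairpin quenching; reagent: beacon DNA duplex substrate plus ATP; replicates: singlicate; schedule: 1 h reaction at 25 °C, ATP-initiated; medium: MOPS buffer pH 6.5 with MgCl2, DTT, Tween20, BSA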
* marks the source's active call; other numbers are inactive results; i = inactive; ? = inconclusive; / = no result shown. In the library only some 2% were active in any assay of this set; here they are far more common. Unless noted, how the calls were made is not given here.

SMILES	PABP FP inh	PABP1 MLLE inh	core dimer inh	FID counter	eIF4H inh	HCV NS3 hel inh
Cc1cc(/C=C2\C(=O)NC(=O)N(c3ccc(Cl)cc3)C2=O)c(C)n1C	31	-25	6	-6	55	7
CN(C)CP(=O)(Nc1ccccc1)N(C)C (stereo not given)	12	3	-4	-1	10	-1
COc1ccc(-n2nc(C(=O)NCC(=O)N3CCC4(CC3)OCCO4)c3ccccc3c2=O)c(OC)c1	-4	1	-3	-32	-11	24
Cc1cc(OCC(=O)N2CCC(C(=O)O)CC2)c2c3c(c(=O)oc2c1)CCCC3	10	8	3	-33	-7	-1
O=c1c2ccccc2nc(-c2ccccc2)n1-c1ccccc1	-7	0	1	-17	-2	1
C=C1C(=O)OC2CC3(C)OC3CCC(C)=CC(OC(C)=O)C12 (stereo not given)	/	23	/	/	/	/
CN(C)P(=O)(CCl)Nc1ccccc1 (stereo not given)	18*	10	-6	0	96*	-1
CCNc1cc(N2CCN(C)CC2)ccc1[N+](=O)[O-]	-13	5	1	5	-6	-4
CN1CC=C2C(C#N)=C(N)C(C#N)(C#N)C(c3ccncc3)C2C1 (stereo not given)	116*	96	-10	-1	122*	-1
Cc1cccc(-n2c(C)nc3ccccc3c2=O)c1C	75*	8	-2	14	-1	2
CNC(=O)CSP(=S)(OC)OC	/	40*	/	/	/	/
Cn1cccc1/C=C1\C(=O)NC(=O)N(Cc2ccccc2)C1=O	45*	-16	5	-25	?	13
COc1ccc2[nH]c(C)c(CCNCc3cc(OC)c(OC)c(OC)c3)c2c1	2.2*	-3	-1	12	94*	-7
CCCCn1c(N)c(C(=O)NCCN2CCOCC2)c2nc3ccccc3nc21	-3	-23	1	-11	-2	0
CSCCC(c1nnnn1-c1c(C)cccc1C)N1CCC2(CC1)C(=O)NCN2c1ccccc1 (stereo not given)	/	15	/	/	/	/
COCc1cc(OC(=O)N(C)C)nc(-c2ccccc2)n1	-7	4	-2	-7	-5	-8
COc1ccc(OC)c(N=Cc2c(O)n(Cc3ccccc3)c(=S)[nH]c2=O)c1	58*	-30	9	5	35*	6
COC(=O)C1=C(c2ccc(OC)c(OC)c2)C[C@@H]2CC[C@H]1N2C(=O)NCc1cccc2ccccc12	/	16	/	/	/	/
COC(=O)C1=C(c2ccc(F)cc2OCc2ccccc2)C[C@@H]2CC[C@H]1N2C(=O)NCCCOC(C)C	/	6	/	/	/	/
COc1cc2c(cc1OC)C(c1c(O)n(CCc3ccccc3)c(=S)[nH]c1=O)NCC2 (stereo not given)	40*	/	0	-21	?	10
CC(C)(C)N1CC(C(=O)c2ccccc2)C1c1ccccc1 (stereo not given)	/	4	/	/	/	/
Cc1ccc2c(C)cccc2c1	/	-10	/	/	/	/
C=C1C(=O)O[C@@H]2C[C@@H](C)[C@H]3C=CC(=O)[C@]3(O)C[C@@H]12	4	-16	47*	/	26	/
O=c1cc(C(F)(F)F)c2cc3c4c(c2o1)CCCN4CCC3	125*	i	5	-7	?	10
CCCCC(=O)N/N=C/c1c(O)n(CC)c(=S)[nH]c1=O	2	-7	9	2	56*	-7
SMILES	PABP FP inh	PABP1 MLLE inh	core dimer inh	FID counter	eIF4H inh	HCV NS3 hel inh
COc1cc(OC)cc(C(=O)NC(=S)N2C[C@H]3C[C@H](C2)c2cccc(=O)n2C3)c1	-5	35	0	-12	4	-5
CN(C)[C@@H]1C(=O)C(C(N)=O)=C(O)[C@@]2(O)C(=O)C3=C(O)c4c(O)cccc4[C@@](C)(O)C3[C@H](O)C12 (stereo not given in full)	/	26	-6	/	/	/
Cc1ccccc1-n1c(C)nc2ccccc2c1=O	-1	5	4	7	4	10
CCCCn1c(O)c(C(C)=NCCc2c[nH]c3ccccc23)c(=O)[nH]c1=O	66*	-1	7	-25	84*	-5
O=C1NC(=O)C(=C/C=C/c2coc3ccc(Br)cc3c2=O)C(=O)N1	?	/	4	-12	?	48*
Cc1ccc(N2C(=O)CC(=O)NC2=O)cc1	?	-17	-1	-14	?	-4
CN1CCN(c2nc3ccccn3c(=O)c2C=C2C(=O)N(C)C(=O)N(C)C2=O)CC1	120*	2	2	0	?	3

From PubChem
